ChEMBL document CHEMBL1127790, “Photodynamic antitumor agents: beta-methoxyethyl groups give access to functionalized porphycenes and enhance cellular uptake and activity” (J Med Chem, 1994)

Key:
Mus musculus [1] = organism: Mus musculus; test: Tested for phototoxic activity of compound on SSK2 cultivated murine fibrosarcoma cells; assay type: ADME, cell-based; conditions: light or radiation study, read-out: LD50 (the source's name)
Method in brief: (§1)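 SSK2 murine fibrosarcoma cells (C3H origin), 3 × 10^5 cells/dish after 18 h attachment, incubated 4 h at 37 °C/5% CO2 with sensitizer in DPPC liposomes (DPPC/sensitizer 100:1) diluted in MEM. Cells washed, irradiated in PBS with laser light at 20 mW/cm2 for 250 s (5 J/cm2), then kept 18 h in MEM/10% FCS. Viability by trypan blue exclusion, as percent of MEM-only controls, ≥5 dishes per point. LD50 in incubation medium by probit analysis.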

Mus musculus [2] = organism: Mus musculus; test: Cellular uptake kinetics of Porphycenes saturation cell level (cs)in SSK2 murine fibrosarcoma cells; assay type: ADME
Method in brief: (§2)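 Murine fibrosarcoma cells (SSK2, C3H mouse-derived; MEM/5% FCS, 37 °C, 5% CO2), 2.5 × 10^5 plated and grown 18 h. Then 2 µM porphycene in DOPC liposomes diluted in MEM, incubated at 37 °C for varying times. Cells washed, trypsinized, counted, pelleted. Extraction with methanol then acetonitrile containing diphenylanthracene internal standard. Fluorescence read at ex 370 nm against calibration plots. Saturation level from monoexponential fit.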

[3] = Cellular uptake kinetics of Porphycenes saturation cell level (cs); assay type: ADME; method in brief: as §2
Mus musculus [4] = organism: Mus musculus; test: Tested for Photodynamic activity of Sensitizers for cultivated SSK2 cells; assay type: ADME, cell-based; conditions: read-out: LD50 (the source's name); method in brief: as §1
[5] = (§3) Tested for Photodynamic activity of Sensitizers, lethal dose concentration in incubation media as obtained by probit analysis of SSK3 fibrosarcoma cells; assay type: ADME; conditions: Mus musculus, light or radiation study; read-out: LD50 (the source's name); method in brief: as §1
Mus musculus [6] = organism: Mus musculus; test: Tested for phototoxic activity of compound on SSK3 cultivated murine fibrosarcoma cells; assay type: ADME, cell-based; conditions: light or radiation study, read-out: LD50 (the source's name)
Mus musculus [7] = organism: Mus musculus; test: Cellular uptake kinetics of Porphycenes saturation cell level (cs) in SSK2 murine fibrosarcoma cells; assay type: ADME; method in brief: as §2
Mus musculus [8] = organism: Mus musculus; test: Cellular uptake kinetics of Porphycenes saturation cell level (cs) in SSK3 murine fibrosarcoma cells; assay type: ADME; method in brief: as §2
Mus musculus [9] = organism: Mus musculus; test: as §3; assay type: ADME, cell-based; conditions: in vivo, read-out: LD50 (the source's name); method in brief: as §1

Structure (SMILES): COCCC1=Cc2nc1ccc1[nH]c(cc1CCOC)c1nc(ccc3[nH]c2cc3CCOC)C(CCOC)=C1
- CC50 (Mus musculus [1]): 0.0085 µM
- Cell saturation (Mus musculus [2]): 9.3 pM (10e5·cells)-1

Structure (SMILES): COCCC1=Cc2nc1ccc1[nH]c(c3nc(ccc4[nH]c2cc4CCOC)C(CCOC)=C3)c2c(C(=O)OC)c(C(=O)O)ccc12
- Cell saturation [3]: 7.3 pM (10e5*cells)-1
- CC50 (Mus musculus [4]): 0.13 µM
- CC50 [5]: 0.013 µM

Structure (SMILES): COCCC1=Cc2nc1ccc1[nH]c(cc1CCOC)c1nc(ccc3[nH]c2cc3CCOC)C(CCO)=C1
- Cell saturation [3]: 9.3 pM (10e5*cells)-1
- CC50 (Mus musculus [1]): 0.09 µM
- CC50 (Mus musculus [6]): 0.0091 µM

Structure (SMILES): CCCC1=Cc2nc1ccc1[nH]c(cc1CCC)c1nc(c(OC(C)=O)cc3[nH]c2cc3CCC)C(CCC)=C1
- Cell saturation (Mus musculus [7]): 1.2 pM (10e5*cells)-1
- CC50 (Mus musculus [1]): 0.11 µM

Structure (SMILES): CCCC1=Cc2nc1ccc1[nH]c(cc1CCC)c1nc(ccc3[nH]c2cc3CCC)C(CCC)=C1
- Cell saturation (Mus musculus [7]): 1.5 pM (10e5*cells)-1

Structure (SMILES): CCCC1=Cc2nc1ccc1[nH]c(cc1CCO)c1nc(ccc3[nH]c2cc3CCC)C(CCO)=C1
- Cell saturation (Mus musculus [8]): 26 pM (10e5*cells)-1

Structure (SMILES): CCCC1=Cc2nc1ccc1[nH]c(cc1CCOC)c1nc(ccc3[nH]c2cc3CCC)C(CCOC)=C1
- Cell saturation (Mus musculus [8]): 14 pM (10e5*cells)-1

Structure (SMILES): C=CC1=C(C)c2cc3[nH]c(cc4nc(cc5[nH]c(cc1n2)c(C)c5CCC(=O)O)C(CCC(=O)O)=C4C)c(C)c3C=C [PROTOPORPHYRIN DISODIUM]
- CC50 (Mus musculus [4]): 19 µM
- CC50 (Mus musculus [9]): 1.9 µM
